Laboratory results reported in ChEMBL document CHEMBL1139996, “Synthesis, bioactivity, theoretical and molecular docking study of 1-cyano-N-substituted-cyclopropanecarboxamide as ketol-acid reductoisomerase inhibitor” (Bioorg Med Chem Lett, 2007).

How the values were obtained:
[1] = test system: Oryza sativa; assay: Inhibition of rice KARI at 200 ppm
Outline: (§1)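 Activity followed as the decrease in A340 at 30 °C. Reaction mix: 0.2 mM NADPH, 1 mM MgCl2, substrate (2-acetolactate or hydroxypyruvate) and inhibitor as required, in 0.1 M Tris–HCl, pH 8.0. Reaction started by adding enzyme. In inhibitor preincubation runs, substrate was added last instead.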

[2] = Inhibition of rice KARI; parameters: species or system Oryza sativa; outline: as §1

Structure (SMILES) | inhibition [1] [%] | Ki [2] [µM]
N#CC1(C(=O)Nc2ccc(C(F)(F)F)cc2)CC1 | 0 | 
N#CC1(C(=O)NCCO)CC1 | 98.9 | 
N#CC1(C(=O)Nc2cccc(Br)c2)CC1 | 17.2 | 
COc1ccc(NC(=O)C2(C#N)CC2)cc1 | 3.95 | 
Cc1ccccc1NC(=O)C1(C#N)CC1 | 100 | 
N#CC1(C(=O)Nc2cccc(Cl)c2)CC1 | 0 | 
N#CC1(C(=O)Nc2ccccc2C(F)(F)F)CC1 | 0 | 
N#CC1(C(=O)Nc2cc(Cl)c(Cl)cc2Cl)CC1 | 0 | 
N#CC1(C(=O)Nc2ccc(Br)cc2)CC1 | 32.2 | 
N#CC1(C(=O)Nc2ccc(Cl)cc2)CC1 | 93.9 | 
N#CC1(C(=O)Nc2ccc(Cl)cc2Cl)CC1 | 97 | 
N#CC1(C(=O)Nc2ccccc2)CC1 | 77.2 | 
CCOC(=O)C1(C#N)CC1 | 0 | 
Cc1ccc(NC(=O)C2(C#N)CC2)cc1 | 61.2 | > 300
N#CC1(C(=O)Nc2cccc(C(F)(F)F)c2)CC1 | 0 | 
N#CC1(C(=O)O)CC1 | 100 | 95.3
